Results reported in ChEMBL document CHEMBL1156509, “Survival in the presence of antifungals: genome-wide expression profiling of Aspergillus niger in response to sublethal concentrations of caspofungin and fenpropimorph” (2007).
The source made the active and inactive calls.

Legend:
Format in all cases: functional, organism-based
[1] = system: Aspergillus niger; assay: Antifungal activity against Aspergillus niger JvD1.1 at 104.2 ug/mL by microtiter plate
Procedure, shortened: (§1)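 Reporter conidia (2×10^4 per well) were pre-grown 6 h at 37 °C in 2× CM in glass-bottom plates. An equal volume of a 2-fold dilution series (seven concentrations) was added, then 3 h at 30 °C. Medium was discarded and adherent germlings imaged. Growth inhibition was scored 0/1/2 from hyphal length.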

[2] = system: Aspergillus niger; assay: Induction of GFP tagged PagsA expression in Aspergillus niger JvD1.1 at 104.2 ug/mL by fluorescence microscopy
Procedure, shortened: (§2)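 agsA promoter-GFP reporters, cytoplasmic (JvD1.1) or nuclear H2B-targeted (RD6.47). Germlings pre-grown 6 h at 37 °C in 2× CM, exposed 3 h at 30 °C to seven 2-fold dilutions. GFP levels were scored by fluorescence microscopy as 0 (basal), 1 (intermediate) or 2 (high). Controls: gpdA-H2B-GFP strain MA26.1 (positive), N402 (negative).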

[3] = system: Aspergillus niger; assay: Antifungal activity against Aspergillus niger RD6.47 at 104.2 ug/mL by microtiter plate; procedure, shortened: as §1
[4] = system: Aspergillus niger; assay: Induction of GFP tagged PagsA-H2B expression in Aspergillus niger RD6.47 at 104.2 ug/mL by fluorescence microscopy; procedure, shortened: as §2

Measured: Activity

N#Cc1c[nH]cc1-c1cccc2c1OC(F)(F)O2
active: all assays above
